Source: ChEMBL document CHEMBL1687890, “Design, synthesis, pharmacological evaluation, and structure-activity study of novel endomorphin analogues with multiple structural modifications” (J Med Chem, 2011)

Assays:
[1] = molecular target: Mu-type opioid receptor (Rattus norvegicus) (UniProt P33535); assay: Agonist activity at opioid receptor in mu rat brain membrane by [35S]GTPgammaS binding assay relative to baseline in presence of opioid-selective antagonist naloxone; type: functional, cell membranes
Mu-type opioid receptor [2] = molecular target: T1, Mu-type opioid receptor (Rattus norvegicus, UniProt P33535); assay: Displacement of [3H]DAMGO from mu opioid receptor in rat brain membrane homogenate by liquid scintillation counting; type: cell membranes
[3] = molecular target: Mu-type opioid receptor (Rattus norvegicus) (UniProt P33535); assay: Agonist activity at mu opioid receptor in rat brain membrane by [35S]GTPgammaS binding assay relative to baseline; type: functional, cell membranes
Rattus norvegicus = species on record: Rattus norvegicus; assay: Selectivity ratio of Ki for delta opioid receptor in rat brain to mu opioid receptor in rat brain; type: tissue-based
Mu-type opioid receptor [4] = molecular target: T1, Mu-type opioid receptor; assay: Agonist activity at mu opioid receptor in rat brain membrane by [35S]GTPgammaS binding assay; type: functional, cell membranes
[5] = molecular target: Delta-type opioid receptor (Rattus norvegicus, UniProt P33533); assay: Displacement of [3H][Ile5,6]deltorphin2 from delta opioid receptor in rat brain membrane homogenate by liquid scintillation counting; type: cell membranes
[6] = Half life in rat brain homogenate by RP-HPLC; type: ADME, tissue-based
Procedure, shortened: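 Peptide (1 mM stock in 50 mM Tris-HCl pH 7.4, 1:10 into homogenate) incubated at 37 °C with crude rat brain homogenate (5.0 mg/mL protein). Aliquots quenched with HCl, centrifuged, supernatant run on RP-HPLC. k from linear regression of ln(A/A0) vs time over at least 5 time points; t1/2 = ln2/k, pseudo-first-order. At least three experiments.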

T1 sequence (P33535 whole entry): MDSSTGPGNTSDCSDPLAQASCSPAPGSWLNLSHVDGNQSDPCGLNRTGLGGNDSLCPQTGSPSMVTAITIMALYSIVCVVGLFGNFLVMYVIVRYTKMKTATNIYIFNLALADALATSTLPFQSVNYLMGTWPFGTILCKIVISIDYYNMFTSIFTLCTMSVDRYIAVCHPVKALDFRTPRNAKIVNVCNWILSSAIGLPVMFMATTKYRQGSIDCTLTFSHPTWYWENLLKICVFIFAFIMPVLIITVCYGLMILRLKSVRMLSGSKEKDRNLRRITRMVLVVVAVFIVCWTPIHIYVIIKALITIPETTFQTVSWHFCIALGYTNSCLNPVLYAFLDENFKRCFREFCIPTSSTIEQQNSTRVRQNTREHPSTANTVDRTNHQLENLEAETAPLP
Sequence of Mu-type opioid receptor (Rattus norvegicus) (P33535 whole entry): as above
Sequence of Delta-type opioid receptor (P33533 whole entry): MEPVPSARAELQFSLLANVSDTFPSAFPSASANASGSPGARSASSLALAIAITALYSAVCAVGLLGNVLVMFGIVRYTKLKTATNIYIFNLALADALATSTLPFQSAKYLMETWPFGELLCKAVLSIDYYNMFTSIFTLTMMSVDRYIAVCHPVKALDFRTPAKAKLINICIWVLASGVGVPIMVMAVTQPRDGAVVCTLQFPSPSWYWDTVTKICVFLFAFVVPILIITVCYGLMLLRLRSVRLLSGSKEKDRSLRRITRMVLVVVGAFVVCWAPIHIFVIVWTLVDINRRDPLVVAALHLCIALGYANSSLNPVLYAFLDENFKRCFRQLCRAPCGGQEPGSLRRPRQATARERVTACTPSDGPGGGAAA

Compound: Cc1cc(CC(N)C(=O)N[C@@H]2CCCC[C@@H]2C(=O)N[C@@H](Cc2c[nH]c3ccccc23)C(=O)NC(Cc2ccc(F)cc2)C(N)=O)cc(C)c1O (some centres undefined)
- Emax [1]: 127%
- Ki (Mu-type opioid receptor [2]): 11.1 nM
- Emax [3]: 163%
- Ratio Ki (Rattus norvegicus): 237
- EC50 (Mu-type opioid receptor [4]): 8.1 nM
- Ki [5]: 2640 nM

Compound: C[C@H](c1ccccc1)[C@@H](NC(=O)[C@H](Cc1c[nH]c2ccccc12)NC(=O)[C@H]1CCCC[C@H]1NC(=O)[C@@H](N)Cc1ccc(O)cc1)C(N)=O
- Ki (Mu-type opioid receptor [2]): 34.6 nM
- Ratio Ki (Rattus norvegicus): 97
- Ki [5]: 3360 nM

Compound: Cc1cc(CC(N)C(=O)N[C@@H]2CCCC[C@@H]2C(=O)N[C@@H](Cc2c[nH]c3ccccc23)C(=O)N[C@H](C(N)=O)[C@@H](C)c2ccccc2)cc(C)c1O (some centres undefined)
- Emax [1]: 145%
- Ki (Mu-type opioid receptor [2]): 0.93 nM
- Emax [3]: 162%
- Ratio Ki (Rattus norvegicus): 132
- EC50 (Mu-type opioid receptor [4]): 22.1 nM
- Ki [5]: 123 nM

Compound: NC(=O)C(Cc1ccc(F)cc1)NC(=O)[C@H](Cc1c[nH]c2ccccc12)NC(=O)[C@H]1CCCC[C@H]1NC(=O)[C@@H](N)Cc1ccc(O)cc1 (some centres undefined)
- Emax [1]: 125%
- Ki (Mu-type opioid receptor [2]): 3.2 nM
- half-life [6]: > 20 h
- Emax [3]: 174%
- Ratio Ki (Rattus norvegicus): 178
- EC50 (Mu-type opioid receptor [4]): 380 nM
- Ki [5]: 571 nM

Compound: C[C@@H](c1ccccc1)[C@H](NC(=O)[C@H](Cc1ccccc1)NC(=O)[C@H]1CCCC[C@H]1NC(=O)[C@@H](N)Cc1ccc(O)cc1)C(N)=O
- Ki [5]: 661 nM

Compound: Cc1cc(CC(N)C(=O)N[C@@H]2CCCC[C@@H]2C(=O)N[C@@H](Cc2ccccc2)C(=O)N[C@@H](C(N)=O)[C@H](C)c2ccccc2)cc(C)c1O (some centres undefined)
- Ki (Mu-type opioid receptor [2]): 9.7 nM
- Ratio Ki (Rattus norvegicus): 20
- Ki [5]: 198 nM

Compound: C[C@@H](c1ccccc1)[C@H](NC(=O)[C@H](Cc1c[nH]c2ccccc12)NC(=O)[C@H]1CCCC[C@H]1NC(=O)[C@@H](N)Cc1ccc(O)cc1)C(N)=O
- Emax [1]: 130%
- Ki (Mu-type opioid receptor [2]): 4.2 nM
- half-life [6]: > 20 h
- Emax [3]: 162%
- Ratio Ki (Rattus norvegicus): 343
- EC50 (Mu-type opioid receptor [4]): 264 nM
- Ki [5]: 1440 nM

Compound: Cc1cc(CC(N)C(=O)N[C@@H]2CCCC[C@@H]2C(=O)N[C@@H](Cc2c[nH]c3ccccc23)C(=O)N[C@@H](C(N)=O)[C@H](C)c2ccccc2)cc(C)c1O (some centres undefined)
- Ki (Mu-type opioid receptor [2]): 4.11 nM
- Ratio Ki (Rattus norvegicus): 69
- Ki [5]: 287 nM

Compound: C[C@H](c1ccccc1)[C@@H](NC(=O)[C@H](Cc1ccccc1)NC(=O)[C@H]1CCCC[C@H]1NC(=O)[C@@H](N)Cc1ccc(O)cc1)C(N)=O
- Ki [5]: 1270 nM

Compound: NC(=O)[C@H](Cc1ccccc1)NC(=O)[C@H](Cc1ccccc1)NC(=O)[C@@H]1CCCN1C(=O)[C@@H](N)Cc1ccc(O)cc1 [ENDOMORPHIN 2]
- Emax [1]: 123%
- half-life [6]: 0.095 h
- Emax [3]: 163%

Compound: NC(=O)[C@H](Cc1ccccc1)NC(=O)[C@H](Cc1c[nH]c2ccccc12)NC(=O)[C@@H]1CCCN1C(=O)[C@@H](N)Cc1ccc(O)cc1 [ENDOMORPHIN-1]
- Emax [1]: 124%
- half-life [6]: 0.105 h
- Emax [3]: 149%

Compound: C[C@@H](NC(=O)[C@@H](N)Cc1ccc(O)cc1)C(=O)NCC(=O)N(C)[C@@H](Cc1ccccc1)C(=O)NCCO
- Emax [1]: 119%
- Emax [3]: 178%

Compound: Cc1cc(CC(N)C(=O)N[C@@H]2CCCC[C@@H]2C(=O)N[C@@H](Cc2ccccc2)C(=O)NC(Cc2ccc(F)cc2)C(N)=O)cc(C)c1O (some centres undefined)
- half-life [6]: > 20 h
- Ki [5]: 96 nM

Compound: NC(=O)C(Cc1ccc(F)cc1)NC(=O)[C@H](Cc1ccccc1)NC(=O)[C@H]1CCCC[C@H]1NC(=O)[C@@H](N)Cc1ccc(O)cc1 (some centres undefined)
- Ki [5]: 366 nM

Compound: NC(=O)C(Cc1ccc(F)cc1)NC(=O)[C@H](Cc1c[nH]c2ccccc12)NC(=O)[C@@H]1CCCC[C@@H]1NC(=O)[C@@H](N)Cc1ccc(O)cc1 (some centres undefined)
- Ki (Mu-type opioid receptor [2]): 143 nM
- Ratio Ki (Rattus norvegicus): 54
- Ki [5]: 7820 nM

Compound: Cc1cc(CC(N)C(=O)N[C@@H]2CCCC[C@@H]2C(=O)N[C@@H](Cc2ccccc2)C(=O)N[C@H](C(N)=O)[C@@H](C)c2ccccc2)cc(C)c1O (some centres undefined)
- Emax [1]: 146%
- Ki (Mu-type opioid receptor [2]): 0.47 nM
- half-life [6]: > 20 h
- Emax [3]: 159%
- Ratio Ki (Rattus norvegicus): 302
- EC50 (Mu-type opioid receptor [4]): 17 nM
- Ki [5]: 142 nM

Compound: NC(=O)C(Cc1ccc(F)cc1)NC(=O)[C@H](Cc1ccccc1)NC(=O)[C@@H]1CCCC[C@@H]1NC(=O)[C@@H](N)Cc1ccc(O)cc1 (some centres undefined)
- Ki [5]: 689 nM
